Results taken from ChEMBL document CHEMBL1125080, “Potential antipsychotic agents 5. Synthesis and antidopaminergic properties of substituted 5,6-dimethoxysalicylamides and related compounds” (J Med Chem, 1990).

Columns and labels:
[1] = target: T1, D(2) dopamine receptor (Rattus norvegicus, UniProt P61169); assay: In vitro ability to inhibit the binding of [3H]spiperone to dopamine receptor D2 in rat striatal membranes.; assay type: cell membranes, Membrane
[2] = system: Rattus norvegicus; assay: Evaluated in vitro for antipsychotic activity (hyperactivity) for the block of apomorphine induced response after ip administration 60 min prior to apomorphine (1 mg/kg sc); assay type: functional
Outline: (§1)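 Male Sprague-Dawley rats (270–325 g) received compound ip, in saline or in acetic acid plus distilled water, 60 min before apomorphine HCl (1 mg/kg sc, neck). Hyperactivity and stereotypies were scored 5, 20, 40 and 60 min after apomorphine.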

[3] = system: Rattus norvegicus; assay: Evaluated in vitro for antipsychotic activity (stereotypies) for the block of apomorphine induced response after ip administration 60 min prior to apomorphine (1 mg/kg sc); assay type: functional; outline: as §1
[4] = target: T1, D(2) dopamine receptor; assay: Inhibition of [3H]raclopride binding to rat striatal membrane Dopamine receptor D2
[5] = system: Rattus norvegicus; assay: Dose which blocks the hypothermic effect of apomorphine by 50% against Sprague-Dawley rats when administered intraperitoneally; assay type: functional; conditions: ip
Outline: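 Sprague-Dawley rats (n = 6 per group) were pretreated ip with saline or compound 60 min before apomorphine HCl (1 mg/kg sc). Core temperature was taken by rectal probe before dosing, before apomorphine and 15 min after it. Mean changes were expressed as percent of control.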

[6] = system: Rattus norvegicus; assay: Catalepsy interval defined as the time required for both fore limbs to be removed from the bar when administered intraperitoneally; assay type: functional; conditions: ip
Outline: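 Rats given test compound ip, then tested on a horizontal bar (1.5 cm diameter, 7 cm above cage floor) at 20, 40, 60, 90, 120 and 240 min after injection. A saline control group was tested the same way. An animal counted as cataleptic if it held ≥ 15 s. The proportion cataleptic at each dose gave dose-response curves, and ED50 came from probit analysis.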

T1 sequence (P61169 whole entry): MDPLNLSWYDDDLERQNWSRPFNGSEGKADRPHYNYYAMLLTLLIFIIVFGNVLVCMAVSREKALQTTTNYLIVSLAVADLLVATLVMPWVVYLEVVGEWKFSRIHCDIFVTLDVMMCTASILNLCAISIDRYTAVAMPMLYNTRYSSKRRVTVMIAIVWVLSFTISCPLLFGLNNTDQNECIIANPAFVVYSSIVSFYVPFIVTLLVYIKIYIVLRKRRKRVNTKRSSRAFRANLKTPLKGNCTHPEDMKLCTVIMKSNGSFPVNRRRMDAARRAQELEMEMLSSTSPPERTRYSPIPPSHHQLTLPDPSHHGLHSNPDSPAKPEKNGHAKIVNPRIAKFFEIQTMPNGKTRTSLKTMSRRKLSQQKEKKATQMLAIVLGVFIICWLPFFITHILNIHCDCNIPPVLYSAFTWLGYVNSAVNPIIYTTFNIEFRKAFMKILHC

CCc1cc(OC)c(OC)c(C(=O)NC[C@@H]2CCCN2CC)c1OC
IC50 [1]: 820 nM

CCN1CCC[C@H]1CNC(=O)c1c(O)c(OC)cc(Br)c1OC
IC50 [1]: 67 nM
ED50 [2]: 1.3 µmol/kg
ED50 [3]: 12 µmol/kg
Ki [4]: 8.38 nM

CCN1CCC[C@H]1CNC(=O)c1c(O)ccc(O)c1OC
IC50 [1]: 56 nM

CCN1CCC[C@H]1CNC(=O)c1c(O)c(Cl)cc(OC)c1OC
IC50 [1]: 1.7 nM
Ki [4]: 0.087 nM

CCN1CCC[C@H]1CNC(=O)c1c(N)c(Br)cc(OC)c1OC
IC50 [1]: 21 nM

C=CCN1CCC[C@H]1CNC(=O)c1c(O)c(OC)cc(Br)c1OC
IC50 [1]: 44 nM

CCCc1cc(OC)c(OC)c(C(=O)NC[C@@H]2CCCN2CC)c1O.O=C(O)/C(O)=C(\O)C(=O)O
Ki [4]: 0.023 nM

CCN1CCC[C@H]1CNC(=O)c1c(OC)ccc(OC)c1O
IC50 [1]: 205 nM

CCc1cc(OC)c(O)c(C(=O)NC[C@@H]2CCCN2CC)c1OC
IC50 [1]: 19 nM

CCN1CCC[C@H]1CNC(=O)c1c(O)c(OC)cc(Cl)c1OC
IC50 [1]: 71 nM

CCN1CCC[C@H]1CNC(=O)c1c(OC)c(Br)cc(OC)c1OC
IC50 [1]: 1750 nM

CCN1CCC[C@H]1CNC(=O)c1c(OC)c(Cl)cc(OC)c1OC
IC50 [1]: 420 nM

CCc1cc(OC)c(OC)c(C(=O)NC[C@@H]2CCCN2CC)c1O
IC50 [1]: 0.77 nM
Ki [4]: 0.033 nM

CCCc1cc(OC)c(OC)c(C(=O)NC[C@@H]2CCCN2CC)c1OC
IC50 [1]: 2960 nM

CCN1CCC[C@@H]1CNC(=O)c1c(O)c(OC)cc(Br)c1OC
IC50 [1]: 6170 nM

CCN1CCC[C@@H]1CNC(=O)c1c(O)c(Br)cc(OC)c1OC
IC50 [1]: 79 nM
ED50 [2]: 12.6 µmol/kg
ED50 [3]: 5.3 µmol/kg
Ki [4]: 6.54 nM

CCN1CCC[C@H]1CNC(=O)c1c(O)ccc(OC)c1OC
Ki [4]: 0.75 nM

CCN1CCC[C@H]1CNC(=O)c1c(O)c(Br)cc(N)c1OC
IC50 [1]: 33 nM

CCN1CCC[C@H]1CNC(=O)c1c(O)c(Br)cc(O)c1OC
IC50 [1]: 1.9 nM

CCN1CCC[C@H]1CNC(=O)c1c(O)c(Br)cc(OC)c1OC
ED50 [5]: 0.005 µmol/kg
ED50 [6]: 0.14 µmol/kg
Ki [4]: 0.064 nM

CCc1cc(Cl)c(OC)c(C(=O)NC[C@@H]2CCCN2CC)c1O [ETICLOPRIDE]
ED50 [2]: 0.015 µmol/kg
ED50 [5]: 0.09 µmol/kg
ED50 [3]: 0.19 µmol/kg
ED50 [6]: 0.74 µmol/kg

O=C(CCCN1CCC(O)(c2ccc(Cl)cc2)CC1)c1ccc(F)cc1 [HALOPERIDOL]
ED50 [2]: 0.37 µmol/kg
ED50 [5]: 0.35 µmol/kg
ED50 [3]: 0.27 µmol/kg
ED50 [6]: 0.9 µmol/kg

CCN1CCC[C@H]1CNC(=O)c1cc(S(N)(=O)=O)ccc1OC [LEVOSULPIRIDE]
ED50 [2]: 55 µmol/kg
ED50 [5]: 8 µmol/kg
ED50 [3]: 290 µmol/kg
ED50 [6]: 280 µmol/kg

CCN1CCC[C@H]1CNC(=O)c1c(O)c(Cl)cc(Cl)c1OC [RACLOPRIDE]
ED50 [5]: 0.2 µmol/kg
ED50 [6]: 11 µmol/kg
